The source made the active and inactive calls. The rule behind the calls is not given here.
Key:
[1] = target: T1, Human immunodeficiency virus type 1 reverse transcriptase (Human immunodeficiency virus 1, UniProt Q72547); experiment: Inhibition of HIV1 reverse transcriptase p66/p51 polymerase using PPT57 DNA/Cy5-labeled PPT24 as template/primer preincubated for 10 mins followed by dNTP addition measured after 5 mins by bromophenol blue staining based phosphor imaging analysis
Outline: (§1)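 Gel-based DNA synthesis: PPT57 DNA template (3-fold molar excess) heat-annealed to 50 nM 5'-Cy5-labeled PPT24 primer; 200 nM RT in 50 mM Tris-HCl pH 7.8, 50 mM NaCl, 6 mM MgCl2. Started with 0.5 mM each dNTP, 5 min, 12% denaturing gel.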

[2] = target: Human immunodeficiency virus type 1 reverse transcriptase (Human immunodeficiency virus 1) (UniProt Q72547); experiment: (§2) Inhibition of HIV1 reverse transcriptase p66/p51 assessed as freezing of template-primer-enzyme complex at pretranslocated stage at 100 uM using 5'-radiolabeled PBS36c DNA/5'-TTCTGACTAAAAGGGTCTGAGGGAT-3 as template/primer preincubated for 10 mins followed by Fe2+ addition by site-specific foot printing assay
Outline: (§3)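 Fe2+ chemical footprinting: 50 nM 5'-radiolabeled PBS36c DNA template annealed to 150 nM primer, incubated with 750 nM HIV-1 RT in 120 mM sodium cacodylate (pH 7), 20 mM NaCl, 6 mM MgCl2. Compound added at fixed or increasing concentrations, 10 min preincubation at 37 °C. Screening at fixed concentration, 10 µM or 100 µM depending on compound.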

[3] = target: T1, Human immunodeficiency virus type 1 reverse transcriptase; experiment: Inhibition of HIV1 reverse transcriptase p66/p51 RNase H preincubated for 10 mins followed by PBS-22dpol/radiolabeled PBS-14r8d addition measured after 5 mins
Outline: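 Inhibitors titrated up to 250 µM (≤5% final DMSO), 10 min preincubation at 37 °C before reaction start.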

[4] = target: Human immunodeficiency virus type 1 reverse transcriptase (Human immunodeficiency virus 1) (UniProt Q72547); experiment: Ratio of IC50 for HIV1 reverse transcriptase p66/p51 RNase H to IC50 for HIV1 reverse transcriptase p66/p51 polymerase
[5] = target: Human immunodeficiency virus type 1 reverse transcriptase (Human immunodeficiency virus 1) (UniProt Q72547); experiment: Inhibition of HIV1 reverse transcriptase p66/p51 assessed as freezing of template-primer-enzyme complex at pretranslocated stage using 5'-radiolabeled PBS36c DNA/5'-TTCTGACTAAAAGGGTCTGAGGGAT-3 as template/primer preincubated for 10 mins followed by Fe2+ addition by site-specific foot printing assay; outline: as §3
[6] = target: Human immunodeficiency virus type 1 reverse transcriptase (Human immunodeficiency virus 1) (UniProt Q72547); experiment: as §2, with “[…]” for “pretranslocated”, “10” for “100”; outline: as §3
[7] = target: T1, Human immunodeficiency virus type 1 reverse transcriptase; experiment: Inhibition of HIV1 reverse transcriptase p66/p51
Outline: as §1, with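 “MgCl2. Inhibitor titrated up to 250 µM (≤5% final DMSO), 10 min preincubation at 37 °C.” for “MgCl2.”, “gel. IC50 from variable-slope curve fit, ≥3 independent determinations.” for “gel.”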

[8] = test system: Human immunodeficiency virus 1; experiment: Ratio of IC50 for HIV1 reverse transcriptase p66/p51 polymerase E89K mutant to IC50 for HIV1 reverse transcriptase p66/p51 polymerase wild type
[9] = test system: Human immunodeficiency virus 1; experiment: Ratio of IC50 for HIV1 reverse transcriptase p66/p51 polymerase K65R mutant to IC50 for HIV1 reverse transcriptase p66/p51 polymerase wild type
[10] = target: Human immunodeficiency virus type 1 reverse transcriptase (Human immunodeficiency virus 1, UniProt Q72547, K65R); experiment: Inhibition of HIV1 reverse transcriptase p66/p51 polymerase K65R mutant using PPT57 DNA/Cy5-labeled PPT24 as template/primer preincubated for 10 mins followed by dNTP addition measured after 5 mins by bromophenol blue staining based phosphor imaging analysis
Outline: (§4)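 Template/primer: Cy5-labelled PPT24 primer (50 nM) heat-annealed to a 3-fold molar excess of PPT57 DNA template. Incubated with 200 nM RT in 50 mM Tris-HCl pH 7.8, 50 mM NaCl, 6 mM MgCl2. Inhibitor titrated up to […], with at most 5% final DMSO. Pre-incubated 10 min at 37 °C. Started with 0.5 mM each dNTP, run 5 min, stopped with formamide dye. Products resolved on 12% denaturing PAGE and imaged. Normalized data fitted to a variable-slope log[inhibitor]–response curve to give IC50.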

[11] = target: Human immunodeficiency virus type 1 reverse transcriptase (Human immunodeficiency virus 1, UniProt Q72547, M184V); experiment: Inhibition of HIV1 reverse transcriptase p66/p51 polymerase M184V mutant using PPT57 DNA/Cy5-labeled PPT24 as template/primer preincubated for 10 mins followed by dNTP addition measured after 5 mins by bromophenol blue staining based phosphor imaging analysis; outline: as §4
[12] = test system: Human immunodeficiency virus 1; experiment: Ratio of IC50 for HIV1 reverse transcriptase p66/p51 polymerase M184V mutant to IC50 for HIV1 reverse transcriptase p66/p51 polymerase wild type
[13] = target: Human immunodeficiency virus type 1 reverse transcriptase (Human immunodeficiency virus 1, UniProt Q72547, E89K); experiment: Inhibition of HIV1 reverse transcriptase p66/p51 polymerase E89K mutant using PPT57 DNA/Cy5-labeled PPT24 as template/primer preincubated for 10 mins followed by dNTP addition measured after 5 mins by bromophenol blue staining based phosphor imaging analysis; outline: as §4

| IC50 [1] [µM] | Compound | also measured |
| --- | --- | --- |
| 2.8 | O=C(O)c1nc(-c2ccc(Br)cc2)nc(O)c1O | – |
| 49 | Cc1cccc(-c2nc(O)c(O)c(C(=O)O)n2)c1 | – |
| > 100 | COC(=O)c1nc(-c2ccc(C)c(Br)c2)nc(O)c1O | – |
| 1.6 | Cc1ccc(-c2nc(O)c(O)c(C(=O)O)n2)cc1Cl | IC50 [3]: 25 µM; Ratio IC50 [4]: > 10; inhibition [5]: Dose-dependent effect |
| 46 | O=C(O)c1nc(-c2cccs2)nc(O)c1O | – |
| > 100 | O=C(O)c1nc(-c2ccccc2)nc(O)c1O | – |
| 6.3 | Cc1ccc(-c2nc(O)c(O)c(C(=O)O)n2)cc1 | – |
| 18 | O=C(O)c1nc(-c2cccc(Cl)c2)nc(O)c1O | – |
| > 100 | O=C(O)c1nc(-c2cccc(-c3ccc(F)c(F)c3)c2)nc(O)c1O | – |
| > 100 | Cc1noc(C)c1-c1ccc(-c2nc(O)c(O)c(C(=O)O)n2)cc1 | – |
| 22 | CC(C)c1ccc(-c2nc(O)c(O)c(C(=O)O)n2)cc1 | – |
| 14 | O=C(O)c1nc(-c2cccc(Br)c2)nc(O)c1O | Active/not active call for freezing the pre-translocated complex [2]: Active |
| > 100 | CNC(=O)c1nc(-c2ccc(C)c(Br)c2)nc(O)c1O | – |

The next lines start with the compound.

| Compound | IC50 [1] [µM] | also measured |
| --- | --- | --- |
| O=C(O)c1nc(CNc2ncnc3ncc(Br)cc23)nc(O)c1O | 49 | Active/not active call for freezing the pre-translocated complex [2]: inactive |
| O=C(O)c1nc(-c2ccc(Cl)cc2)[nH]c(=O)c1O | 4.5 | – |
| O=C(O)c1nc(Cc2ccc(Cl)cc2)nc(O)c1O | 97 | – |
| Nc1ncnc2c1ncn2CCc1nc(O)c(O)c(C(=O)O)n1 | 41 | – |
| Cn1c2ccccc2c2c1cc(C#N)c(=O)n2-c1ccc([N+](=O)[O-])cc1 | – | inhibition [6]: Active |
| O=C(Nc1ccc(-c2cccc(NC(P(=O)(O)O)P(=O)(O)O)c2)cc1)C1CC1 | – | IC50 [3]: 0.8 µM; IC50 [7]: > 50 µM; Active/not active call for freezing the pre-translocated complex [2]: inactive |
| CSc1nc2ncnc(NCc3nc(O)c(O)c(C(=O)O)n3)c2cc1Br | > 100 | – |
| Cc1ccc(-c2nc(O)c(O)c(C(=O)O)n2)cc1Br | 1.4 to 1.74 | IC50 [3]: 23 µM; Ratio IC50 [4]: > 10; Ratio IC50 [8]: 2.7; inhibition [5]: Dose-dependent effect; Ratio IC50 [9]: < 2; IC50 [10]: 1.13 µM; IC50 [11]: 2.79 µM; Ratio IC50 [12]: < 2; IC50 [13]: 4.63 µM |
| Nc1ncnc2c1ncn2Cc1nc(O)c(O)c(C(=O)O)n1 | > 100 | – |
| COc1ccc(-c2cc3c(NCc4nc(O)c(O)c(C(=O)O)n4)ncnc3nc2SC)cc1 | 62 | IC50 [3]: 2 µM |
| O=C(O)c1nc(CNc2ncnc3ncccc23)nc(O)c1O | 65 | – |
| COc1ccc(-c2cnc3ncnc(NCc4nc(O)c(O)c(C(=O)O)n4)c3c2)cc1 | 25 | IC50 [3]: 1.5 µM; Active/not active call for freezing the pre-translocated complex [2]: inactive |
| O=P(O)(O)C(Nc1cccc(Br)c1)P(=O)(O)O | – | Active/not active call for freezing the pre-translocated complex [2]: Active |
| O=C(O)c1nc(-c2cc(C(F)(F)F)cc(C(F)(F)F)c2)nc(O)c1O | 20 | Active/not active call for freezing the pre-translocated complex [2]: inactive |
